{"source": "paper PMC4143770", "about": "(Scientific Reports, 2014)", "key": {"[1]": {"system": "glycoconjugate-lytic β-GlcNAcases from plant and human", "settings": "cited from earlier work"}, "OfHex1 (W490A)": {"target": "T1, OfHex1 (W490A) (Ostrinia furnacalis, UniProt Q06GJ0, W490A)", "T1 sequence (Q06GJ0 23-594 W490A)": "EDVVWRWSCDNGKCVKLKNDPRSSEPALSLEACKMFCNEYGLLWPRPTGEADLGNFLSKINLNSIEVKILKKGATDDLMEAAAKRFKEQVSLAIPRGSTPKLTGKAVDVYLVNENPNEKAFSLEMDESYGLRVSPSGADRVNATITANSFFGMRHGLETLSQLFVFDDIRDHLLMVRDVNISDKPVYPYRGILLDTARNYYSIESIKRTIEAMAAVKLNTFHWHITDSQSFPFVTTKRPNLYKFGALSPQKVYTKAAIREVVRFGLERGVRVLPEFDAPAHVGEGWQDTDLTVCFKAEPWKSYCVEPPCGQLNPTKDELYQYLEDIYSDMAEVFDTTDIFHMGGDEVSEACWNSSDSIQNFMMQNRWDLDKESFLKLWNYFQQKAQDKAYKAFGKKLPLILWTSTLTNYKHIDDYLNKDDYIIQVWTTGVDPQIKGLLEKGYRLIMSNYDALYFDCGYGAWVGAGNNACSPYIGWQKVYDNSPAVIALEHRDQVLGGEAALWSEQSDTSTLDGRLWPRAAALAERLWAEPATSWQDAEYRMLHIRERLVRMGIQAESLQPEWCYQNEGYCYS", "experiment": "Inhibition of mutant OfHex1-W490A", "type": "biochemical", "procedure,_shortened": "(§1)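 Purchased bovine Hex, recombinant O. furnacalis OfHex2 and the OfHex1 W490A mutant were assayed at 25°C with pNP-β-GlcNAc. Reactions were stopped with 0.5 M Na2CO3 and A405 was recorded. Where Ki was determined, substrate was 0.075, 0.125 and 0.2 mM, with values from linear Dixon-plot fits. W490A was also tested at 100 µM inhibitor.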"}, "[2]": {"target": "HsHex (human glycoconjugate-lytic β-GlcNAcase) (Homo sapiens, UniProt P07686)", "sequence (P07686 122-311 limits assumed)": "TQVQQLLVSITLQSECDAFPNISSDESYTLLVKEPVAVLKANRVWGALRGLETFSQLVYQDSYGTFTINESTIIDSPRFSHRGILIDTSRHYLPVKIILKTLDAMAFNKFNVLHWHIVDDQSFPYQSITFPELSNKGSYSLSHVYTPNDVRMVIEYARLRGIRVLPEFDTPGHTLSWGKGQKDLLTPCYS", "sequence (P07686 315-556 limits assumed)": "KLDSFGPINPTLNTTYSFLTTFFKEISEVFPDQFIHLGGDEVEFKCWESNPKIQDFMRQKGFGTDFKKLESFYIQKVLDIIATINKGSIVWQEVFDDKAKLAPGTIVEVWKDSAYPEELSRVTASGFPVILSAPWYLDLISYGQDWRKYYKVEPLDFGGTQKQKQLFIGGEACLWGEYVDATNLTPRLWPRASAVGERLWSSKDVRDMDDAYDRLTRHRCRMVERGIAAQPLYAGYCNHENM", "experiment": "Inhibition of HsHex, pNP-β-GlcNAc substrate, Dixon plots", "type": "biochemical"}, "[3]": {"system": "CeHex (glycoconjugate-lytic β-GlcNAcase)", "experiment": "Inhibition of CeHex", "type": "biochemical, Canavalia ensformis"}, "[4]": {"target": "T2, SpHex (chitinolytic β-GlcNAcase) (Streptomyces plicatus, UniProt O85361)", "T2 sequence (O85361 1-506)": "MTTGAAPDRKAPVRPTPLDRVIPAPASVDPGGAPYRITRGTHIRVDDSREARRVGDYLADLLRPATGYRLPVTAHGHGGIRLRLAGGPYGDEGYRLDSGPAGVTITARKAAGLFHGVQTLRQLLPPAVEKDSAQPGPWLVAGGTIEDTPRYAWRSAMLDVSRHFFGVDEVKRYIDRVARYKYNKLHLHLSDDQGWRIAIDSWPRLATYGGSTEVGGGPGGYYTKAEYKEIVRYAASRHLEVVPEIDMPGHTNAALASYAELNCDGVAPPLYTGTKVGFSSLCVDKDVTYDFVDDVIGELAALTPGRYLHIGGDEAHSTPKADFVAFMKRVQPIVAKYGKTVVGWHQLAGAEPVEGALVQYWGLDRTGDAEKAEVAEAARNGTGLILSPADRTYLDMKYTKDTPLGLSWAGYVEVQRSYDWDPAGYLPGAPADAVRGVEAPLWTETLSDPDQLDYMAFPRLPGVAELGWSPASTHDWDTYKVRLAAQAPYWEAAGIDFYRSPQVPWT", "experiment": "Inhibition of SpHex", "type": "biochemical"}, "[5]": {"target": "T3, SmChb (chitinolytic β-GlcNAcase) (Serratia marcescens, UniProt Q54468)", "T3 sequence (Q54468 28-885)": "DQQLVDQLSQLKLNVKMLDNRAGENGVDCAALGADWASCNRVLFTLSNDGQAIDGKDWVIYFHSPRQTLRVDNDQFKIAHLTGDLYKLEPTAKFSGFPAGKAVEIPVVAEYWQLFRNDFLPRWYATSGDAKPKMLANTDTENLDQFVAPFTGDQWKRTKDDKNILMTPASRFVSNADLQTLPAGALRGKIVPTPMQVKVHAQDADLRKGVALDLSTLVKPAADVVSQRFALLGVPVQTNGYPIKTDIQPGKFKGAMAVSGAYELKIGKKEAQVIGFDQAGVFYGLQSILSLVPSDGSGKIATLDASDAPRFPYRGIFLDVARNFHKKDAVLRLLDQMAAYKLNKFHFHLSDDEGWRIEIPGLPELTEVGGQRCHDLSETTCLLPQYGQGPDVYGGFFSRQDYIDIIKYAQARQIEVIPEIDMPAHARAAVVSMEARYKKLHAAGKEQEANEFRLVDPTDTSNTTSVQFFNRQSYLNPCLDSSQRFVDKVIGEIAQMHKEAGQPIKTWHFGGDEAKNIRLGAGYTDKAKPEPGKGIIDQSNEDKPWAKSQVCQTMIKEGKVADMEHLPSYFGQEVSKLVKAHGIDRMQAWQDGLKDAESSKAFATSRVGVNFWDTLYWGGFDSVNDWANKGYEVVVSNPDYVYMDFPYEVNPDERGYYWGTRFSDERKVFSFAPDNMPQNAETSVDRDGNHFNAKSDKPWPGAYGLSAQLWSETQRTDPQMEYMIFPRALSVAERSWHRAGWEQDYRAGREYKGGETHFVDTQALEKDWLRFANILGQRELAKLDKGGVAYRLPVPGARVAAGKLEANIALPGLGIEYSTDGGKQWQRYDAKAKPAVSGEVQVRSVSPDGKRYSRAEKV", "experiment": "Inhibition of SmChb", "type": "biochemical", "procedure,_shortened": "(§2)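 Recombinant O. furnacalis OfHex1, recombinant S. marcescens SmChb and purchased T. viride TvHex were assayed at 25°C with pNP-β-GlcNAc in 20 mM sodium phosphate, pH 6.0. After incubation, 0.5 M Na2CO3 was added and A405 measured. Ki used substrate at 0.075, 0.125 and 0.2 mM and an enzyme-specific inhibitor range. Ki and inhibition type came from linear Dixon-plot fitting.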"}, "[6]": {"system": "OfHex2 (glycoconjugate-lytic β-GlcNAcase)", "experiment": "Inhibition of OfHex2", "type": "biochemical, O. furnacalis", "procedure,_shortened": "as §1"}, "[7]": {"target": "T4, OfHex1 (chitinolytic β-GlcNAcase) (Ostrinia furnacalis, UniProt Q06GJ0)", "T4 sequence (Q06GJ0 23-594)": "T1 sequence (Q06GJ0 23-594 W490A) with A468W", "experiment": "Inhibition of OfHex1, pNP-β-GlcNAc substrate, Dixon plots", "type": "biochemical", "procedure,_shortened": "as §2"}, "[8]": {"system": "BoHex (glycoconjugate-lytic β-GlcNAcase)", "experiment": "Inhibition of BoHex", "type": "biochemical, bovine", "procedure,_shortened": "as §1"}, "[9]": {"target": "TvHex (chitinolytic β-GlcNAcase)", "experiment": "Inhibition of TvHex", "type": "biochemical, Trichoderma viride", "settings": "read-out: Ki for TvHex; pNP-β-GlcNAc, pH 6.0", "procedure,_shortened": "as §2"}}, "note": "Positions count from the first letter of the chain named. pKi: −log10 of the molar value.", "data": [{"smiles": "CC(=O)NC1C(O)O[C@H](CO)[C@@H](O[C@@H]2O[C@H](CO)[C@@H](O[C@@H]3O[C@H](CO)[C@@H](O[C@H]4O[C@H](CO)[C@@H](O)[C@H](O)[C@H]4[N+](C)(C)C)[C@H](O)[C@H]3NC(C)=O)[C@H](O)[C@H]2NC(C)=O)[C@@H]1O", "note": "(stereo partly shown) [TMG-chitotriomycin]", "values": [{"measurement": "Activity toward glycoconjugate-lytic β-GlcNAcases from plant and human", "setting": "[1]", "value": "not active"}]}, {"smiles": "Cc1nnc(CNCCN2C(=O)c3cccc4c(N(C)C)ccc(c34)C2=O)s1", "note": "[Q2, 6-(dimethylamino)-2-(2-(((5-methyl-1,3,4-thiadiazol-2-yl)methyl)amino)ethyl)-1H-benzo[de]isoquinoline-1,3(2H)-dione]", "values": [{"measurement": "pKi", "setting": "OfHex1 (W490A)", "value": "< 4.00"}, {"measurement": "pKi", "setting": "[2]", "value": "< 4.00"}, {"measurement": "Inhibition of HsHex at 100 µM", "setting": "[2]; 100 µM", "value": "does not inhibit"}, {"measurement": "Inhibition of CeHex", "setting": "[3]", "value": "does not inhibit"}, {"measurement": "pKi", "setting": "[4]", "value": 4.13}, {"measurement": "pKi", "setting": "[5]", "value": 5.08}, {"measurement": "Inhibition of OfHex2", "setting": "[6]", "value": "does not inhibit"}, {"measurement": "pKi", "setting": "[7]", "value": 6.51}, {"measurement": "Type of inhibition toward OfHex1 (Dixon plots)", "setting": "[7]", "value": "competitive"}, {"measurement": "Increment in inhibitory activity against OfHex1 compared to Q1", "setting": "[7]; Q2 versus Q1, from Ki", "value": 13, "unit": "fold"}, {"measurement": "Inhibition of BoHex", "setting": "[8]", "value": "does not inhibit"}, {"measurement": "pKi", "setting": "[9]", "value": 4.60}]}, {"smiles": "Cc1nnc(CNCCN2C(=O)c3cccc4cccc(c34)C2=O)s1", "note": "[Q1, 2-(2-(((5-methyl-1,3,4-thiadiazol-2-yl)methyl)amino)ethyl)-1H-benzo[de]isoquinoline-1,3(2H)-dione]", "values": [{"measurement": "pKi", "setting": "OfHex1 (W490A)", "value": "< 4.00"}, {"measurement": "Inhibition of OfHex1-W490A at 100 µM", "setting": "OfHex1 (W490A); 100 µM", "value": "could not inhibit"}, {"measurement": "pKi", "setting": "[2]", "value": 5.67}, {"measurement": "Type of inhibition toward HsHex (Dixon plots)", "setting": "[2]; Dixon plots", "value": "competitive inhibitor"}, {"measurement": "pKi", "setting": "[7]", "value": 5.37}, {"measurement": "Type of inhibition toward OfHex1 (Dixon plots)", "setting": "[7]", "value": "competitive inhibitor"}]}]}
